This is an account of results in ChEMBL document CHEMBL1221232, “Synthesis and biological activity of 4''-O-acyl derivatives of 14- and 15-membered macrolides linked to omega-quinolone-carboxylic unit” (Bioorg Med Chem, 2010).

Values after ≈ are worked out from the molar mass of the structure shown.

For series [1], the system named is Streptococcus pyogenes. The experiment in a line: Antibacterial activity against constitutive MLS resistance Streptococcus pyogenes 166 GR-Micro by broth microdilution method. It counts as functional. In outline:
(§1)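 MIC by CLSI broth microdilution, except that the streptococcal medium used 5% horse serum in place of lysed blood. Streptococcal inocula came from Columbia agar with 5% sheep blood. The MIC is the lowest concentration inhibiting growth.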

For series [2], the system named is Streptococcus pneumoniae. Description: Antibacterial activity against inducible resistance to macrolide and constitutive resistance to lincosamide Streptococcus pneumoniae 134 GR M by broth microdilution method. It counts as functional. In short, it runs like this: as §1
In series [3] the test system is Haemophilus influenzae. Description: Antibacterial activity against Haemophilus influenzae ATCC 49247 by broth microdilution method. Type of series: functional. In outline:
(§2)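 MIC by CLSI broth microdilution. Inocula from agar-grown cultures: chocolate agar for H. influenzae, Columbia agar with 5% sheep blood for M. catarrhalis, Mueller-Hinton agar for S. aureus. Read as minimum inhibitory concentration in µg/mL.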

In series [4] the test system is Staphylococcus aureus. Description: Antibacterial activity against macrolide, licosamide and streptogramin inducible-resistance Staphylococcus aureus 90256 by broth microdilution method. It counts as functional. In outline: (§3)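 MIC by CLSI broth microdilution. Staphylococci were grown on Mueller-Hinton agar before testing. The MIC is the lowest concentration inhibiting growth.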

Series [5] concerns Streptococcus pyogenes. The experiment in a line: Antibacterial activity against efflux-mediated macrolide resistance Streptococcus pyogenes 2 by broth microdilution method. Type of series: functional. In outline:
as §1

The test system of series [6] is Moraxella catarrhalis. The experiment in a line: Antibacterial activity against Moraxella catarrhalis ATCC 23246 by broth microdilution method. Type of series: functional. In short, it runs like this: as §2
Series [7] concerns Staphylococcus aureus. Description: Antibacterial activity against efflux-mediated macrolide resistance Staphylococcus aureus PK1 by broth microdilution method. Type of series: functional. In outline: as §3
Series [8] concerns Streptococcus pneumoniae. Description: Antibacterial activity against efflux-mediated macrolide resistance Streptococcus pneumoniae Ci137 by broth microdilution method. Type of series: functional. In outline:
as §1

Series [9] has as its system Streptococcus pyogenes. The experiment in a line: Antibacterial activity against macrolide, licosamide and streptogramin inducible-resistance Streptococcus pyogenes 11 by broth microdilution method. It counts as functional. In short, it runs like this:
as §1

The subject of series [10] is Staphylococcus aureus. Description: Antibacterial activity against erythromycin-sensitive Staphylococcus aureus ATCC 13709 by broth microdilution method. It counts as functional. In short, it runs like this:
as §2

Series [11] has as its system Streptococcus pneumoniae. Description: Antibacterial activity against constitutive MLS-resistance Streptococcus pneumoniae 58 by broth microdilution method. Type of series: functional. In short, it runs like this: as §1
Series [12] is described as follows: Oral bioavailability in Sprague-Dawley rat blood at 30 mg/kg. Type of series: ADME, organism-based. The conditions noted are these: whole blood. In short, it runs like this:
(§4)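 Po/iv crossover study in male Sprague-Dawley rats. Target doses were 30 mg/kg po (fasted) and 5 mg/kg iv (fed). Compound was given as a solution in 1.0% DMSO and 20% (w/v) Encapsin, in saline for iv or water for po, pH 3.5–4.0. Blood was sampled at several timepoints up to 1800 min and hemolyzed 1:1 with water.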

Series [13] concerns Rattus norvegicus. Description: Liver blood flow in Sprague-Dawley rat blood at 30 mg/kg, po and 5 mg/kg, iv. Type of series: ADME, organism-based. The conditions noted are these: in vivo. In outline: as §4
Series [14] can be described thus: Volume of distribution at steady state in Sprague-Dawley rat blood at 30 mg/kg, po and 5 mg/kg, iv. Type of series: ADME, organism-based. The conditions noted are these: whole blood, read-out: Vdss. In outline:
as §4

For series [15], the system named is Rattus norvegicus. Description: Clearance in Sprague-Dawley rat blood as % of liver blood flow at 30 mg/kg, po and 5 mg/kg, iv. The following applies: in vivo. Type of series: ADME, organism-based. In short, it runs like this: as §4

Turning to `CCCn1cc(C(=O)O)c(=O)c2cc(CCCOCCOCCC(=O)O[C@H]3[C@H](C)O[C@@H](O[C@H]4[C@H](C)[C@@H](O[C@@H]5O[C@H](C)C[C@H](N(C)C)[C@H]5O)[C@](C)(O)C[C@@H](C)CN(C)[C@H](C)[C@@H](O)[C@](C)(O)[C@@H](CC)OC(=O)[C@@H]4C)C[C@@]3(C)OC)ccc21`, the MIC in series [1] is 0.25 µg/mL (≈ 0.22 µM); in series [2] it was at most 0.125 µg/mL; in series [3], 1 µg/mL (≈ 0.88 µM); in series [4] it was at most 0.125 µg/mL; in series [5], at most 0.125 µg/mL; in series [6], 0.5 µg/mL (≈ 0.44 µM). Besides, the MIC in series [7], in [8], in [9], in series [10] and in series [11] was at most 0.125 µg/mL each time. The MIC50 in series [3] is 1 µg/mL (≈ 0.88 µM). In series [3], this molecule showed an MIC90 of 2 µg/mL (≈ 1.76 µM).

As for `CC[C@H]1OC(=O)[C@H](C)[C@@H](O[C@H]2C[C@@](C)(OC)[C@@H](O)[C@H](C)O2)[C@H](C)[C@@H](O[C@@H]2O[C@H](C)C[C@H](N(C)C)[C@H]2O)[C@](C)(O)C[C@@H](C)CN(C)[C@H](C)[C@@H](O)[C@]1(C)O` [AZITHROMYCIN], the MIC in series [1] is over 64 µg/mL; in series [2], over 64 µg/mL; in series [3], 1 µg/mL (≈ 1.34 µM); in series [4], over 64 µg/mL; in series [5], 8 µg/mL (≈ 10.7 µM); in series [6], at most 0.125 µg/mL. The MIC in [7] is over 64 µg/mL; in series [8], 8 µg/mL (≈ 10.7 µM); in series [9], over 64 µg/mL; in series [10] it was 0.5 µg/mL (≈ 0.668 µM); in [11], over 64 µg/mL. In series [3], this molecule showed an MIC50 of 1 µg/mL (≈ 1.34 µM). The MIC90 in series [3] turned out to be 2 µg/mL (≈ 2.67 µM).

In the case of `CC[C@H]1OC(=O)[C@H](C)[C@@H](O[C@@H]2O[C@@H](C)C[C@](C)(OC)[C@H]2OC(=O)CCOCCOCCCc2ccc3c(c2)c(=O)c(C(=O)O)cn3CC)[C@H](C)[C@@H](O[C@@H]2O[C@H](C)C[C@H](N(C)C)[C@H]2O)[C@](C)(OC)C[C@@H](C)C(=O)[C@H](C)[C@H]2N(C)C(=O)O[C@]12C`, the MIC is at most 0.125 µg/mL in series [1]; at most 0.125 µg/mL in [2]; 1 µg/mL (≈ 0.862 µM) in series [3]; 0.25 µg/mL (≈ 0.215 µM) in [4]; at most 0.125 µg/mL in [5]; at most 0.125 µg/mL in series [6]. In addition, the MIC was 0.5 µg/mL (≈ 0.431 µM) in series [7]; at most 0.125 µg/mL in series [8]; at most 0.125 µg/mL in series [9]; at most 0.125 µg/mL in series [10]; at most 0.125 µg/mL in [11].

`CC[C@H]1OC(=O)[C@H](C)[C@@H](O[C@@H]2O[C@@H](C)C[C@](C)(OC)[C@H]2OC(=O)CCOCCOCCCc2ccc3c(c2)c(=O)c(C(=O)O)cn3CC)[C@H](C)[C@@H](O[C@@H]2O[C@H](C)C[C@H](N(C)C)[C@H]2O)[C@](C)(OC)C[C@@H](C)C(=O)[C@H](C)[C@H]2NC(=O)O[C@@]21C`: the MIC in series [1] is at most 0.125 µg/mL; in [2], at most 0.125 µg/mL; in series [3], 1 µg/mL (≈ 0.872 µM); in [4] it was at most 0.125 µg/mL; in series [5], at most 0.125 µg/mL; in series [6], 1 µg/mL (≈ 0.872 µM). Also, the MIC in series [7], in series [8], in series [9], in [10] and in [11] was at most 0.125 µg/mL in each case. Besides, in series [3], the MIC50 was 2 µg/mL (≈ 1.74 µM). In series [3], this molecule had an MIC90 of 4 µg/mL (≈ 3.49 µM).

For `CC[C@H]1OC(=O)[C@H](C)[C@@H](O[C@H]2C[C@@](C)(OC)[C@@H](OC(=O)CCOCCOCCCc3ccc4c(c3)c(=O)c(C(=O)O)cn4C3CC3)[C@H](C)O2)[C@H](C)[C@@H](O[C@@H]2O[C@H](C)C[C@H](N(C)C)[C@H]2O)[C@](C)(O)C[C@@H](C)CN(C)[C@H](C)[C@@H](O)[C@]1(C)O`, the MIC was 0.5 µg/mL (≈ 0.441 µM) in series [1]; 0.25 µg/mL (≈ 0.22 µM) in [2]; 2 µg/mL (≈ 1.76 µM) in series [3]; at most 0.125 µg/mL in [4]; at most 0.125 µg/mL in [5]; 0.5 µg/mL (≈ 0.441 µM) in series [6]. The MIC in [7], in series [8], in series [9], in series [10] and in series [11] was at most 0.125 µg/mL throughout. In series [12], the bioavailability was 16%. In addition, in series [3], the MIC50 was 1 µg/mL (≈ 0.882 µM). The molecule further displayed an MIC90 in series [3] of 2 µg/mL (≈ 1.76 µM). Besides, the LBF in series [13] is recorded as 43%. The Vd in series [14] is 10.5 L/kg.

In the case of `CC[C@H]1OC(=O)[C@H](C)C(=O)[C@H](C)[C@@H](O[C@@H]2O[C@H](C)C[C@H](N(C)C)[C@H]2O)[C@](C)(OC)C[C@@H](C)C(=O)[C@H](C)[C@H]2N(CCCCn3cnc(-c4cccnc4)c3)C(=O)O[C@]12C` [TELITHROMYCIN], the MIC in series [1] was 16 µg/mL (≈ 19.7 µM); in series [2], 0.25 µg/mL (≈ 0.308 µM); in [3], 2 µg/mL (≈ 2.46 µM); in series [4], at most 0.125 µg/mL; in series [5], 0.5 µg/mL (≈ 0.616 µM); in series [6], at most 0.125 µg/mL. The MIC in series [7] is at most 0.125 µg/mL; in series [8] it was 0.25 µg/mL (≈ 0.308 µM); in series [9], at most 0.125 µg/mL; in [10] it was at most 0.125 µg/mL; in [11], 0.25 µg/mL (≈ 0.308 µM).

On to `CC[C@H]1OC(=O)[C@H](C)[C@@H](O[C@H]2C[C@@](C)(OC)[C@@H](OC(=O)CCOCCOCCCc3ccc4c(c3)c(=O)c(C(=O)O)cn4CC)[C@H](C)O2)[C@H](C)[C@@H](O[C@@H]2O[C@H](C)C[C@H](N(C)C)[C@H]2O)[C@](C)(O)C[C@@H](C)CN(C)[C@H](C)[C@@H](O)[C@]1(C)O`, for which the MIC was at most 0.125 µg/mL in series [1]; 0.25 µg/mL (≈ 0.223 µM) in series [2]; 1 µg/mL (≈ 0.891 µM) in series [3]; 0.25 µg/mL (≈ 0.223 µM) in series [4]; at most 0.125 µg/mL in [5]; at most 0.125 µg/mL in [6]. Moreover, the MIC in series [7] was 0.25 µg/mL (≈ 0.223 µM); in [8] it was at most 0.125 µg/mL; in series [9] it was at most 0.125 µg/mL; in series [10], at most 0.125 µg/mL; in series [11] it was at most 0.125 µg/mL. In [12], this molecule gave a bioavailability of 22%. The MIC50 in series [3] was 1 µg/mL (≈ 0.891 µM). The MIC90 in [3] was 2 µg/mL (≈ 1.78 µM). The Vd in [14] was determined as 10.4 L/kg. Also, in series [15], the “Fraction of Liver Blood Flow” value is 35%.

As to `CC[C@H]1OC(=O)[C@H](C)[C@@H](O[C@@H]2O[C@@H](C)C[C@](C)(OC)[C@H]2OC(=O)CCOCCOCCCc2ccc3c(c2)c(=O)c(C(=O)O)cn3CC)[C@H](C)[C@@H](O[C@@H]2O[C@H](C)C[C@H](N(C)C)[C@H]2O)[C@](C)(O)C[C@@H](C)/C(=N\OCOCCOC)[C@H](C)[C@@H](O)[C@]1(C)O`, the MIC was 1 µg/mL (≈ 0.826 µM) in [1]; 0.5 µg/mL (≈ 0.413 µM) in series [2]; 4 µg/mL (≈ 3.3 µM) in [3]; 8 µg/mL (≈ 6.61 µM) in series [4]; at most 0.125 µg/mL in series [5]; 1 µg/mL (≈ 0.826 µM) in series [6]. Besides, the MIC in [7] was 1 µg/mL (≈ 0.826 µM); in series [8], at most 0.125 µg/mL; in series [9], at most 0.125 µg/mL; in series [10] it was 0.5 µg/mL (≈ 0.413 µM); in series [11], 1 µg/mL (≈ 0.826 µM).
